According to ChEMBL document CHEMBL1133978, “Potent peptide alpha-ketohydroxamate inhibitors of recombinant human calpain I” (Bioorg Med Chem Lett, 2001):

tested on: MOLT-4; test: Inhibition of cell permeability by measuring the spectrin breakdown product in intact MOLT-4 cells; format: functional, cell-based; settings: Homo sapiens
Outline: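 Intact MOLT-4 cells (human leukemia T-cell line) had calpain activated with ionomycin. Cell permeability was read as inhibition of the spectrin breakdown product. Potency is reported as IC50.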

IC50 | SMILES
600 nM | CC(C)C[C@H](NC(=O)OCc1ccccc1)C(=O)N[C@@H](Cc1ccccc1)C(=O)C(=O)NOCc1ccccc1
600 nM | CC(C)[C@@H](NC(=O)OCc1ccccc1)C(=O)N[C@@H](Cc1ccccc1)C(=O)C(=O)NOCc1ccccc1
900 nM | CONC(=O)C(=O)[C@H](Cc1ccccc1)NC(=O)[C@H](CC(C)C)NC(=O)OCc1ccccc1
3900 nM | CC(C)C[C@H](NC(=O)OCc1ccccc1)C(=O)N[C@@H](Cc1ccccc1)C(=O)C(=O)NOC(C)(C)C
500 nM | CCCC[C@H](NC(=O)[C@@H](NC(=O)OCc1ccccc1)C(C)C)C(=O)C(=O)NOCc1ccccc1
2900 nM | CC(C)C[C@H](NC(=O)OCc1ccccc1)C(=O)N[C@@H](Cc1ccccc1)C(=O)C(=O)NOCc1c(F)c(F)c(F)c(F)c1F

More lines, now with the values behind:

SMILES | IC50
CS(=O)(=O)N[C@H](COCc1ccccc1)C(=O)N[C@@H](Cc1ccccc1)C(=O)C(=O)NOCc1ccccc1 | 900 nM
CCONC(=O)C(=O)[C@H](Cc1ccccc1)NC(=O)[C@H](CC(C)C)NC(=O)OCc1ccccc1 | 1100 nM
CONC(=O)C(=O)[C@H](Cc1ccccc1)NC(=O)[C@H](CC(C)C)NC(=O)[C@H](CC(C)C)NC(=O)OCc1ccccc1 | 200 nM
CC(C)C[C@H](NC(=O)OCc1ccccc1)C(=O)N[C@@H](CC(C)C)C(=O)N[C@@H](Cc1ccccc1)C(=O)C(=O)NOCc1ccccc1 | 200 nM

tested on: MOLT-4; test: Compound was tested for inhibition of cell permeability by measuring the spectrin breakdown product in intact MOLT-4 cells at 1 uM; format: functional; settings: Homo sapiens
Outline: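 In intact MOLT-4 human leukemia T cells, calpain was activated by ionomycin. Spectrin breakdown product was measured, and inhibition is given as percent at a single 1 μM test concentration.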

SMILES | inhibition at 1 µM
CC(C)C[C@H](NC(=O)OCc1ccccc1)C(=O)N[C@@H](Cc1ccccc1)C(=O)C(=O)NOC1CCC(C)CC1 (stereo partly specified) | 26%
